The source of these data is ChEMBL document CHEMBL3407387, “Antioxidant activity and inhibition of α-glucosidase by hydroxyl-functionalized 2-arylbenzo[b]furans” (Eur J Med Chem, 2015).

Data set [1] in a line: Antioxidant activity assessed as DPPH radical scavenging activity incubated for 5 mins by microplate spectrophotometry. In kind it is physicochemical.
Data set [2] can be described thus: Inhibition of Saccharomyces cerevisiae alpha-glucosidase using 4-NPGP substrate assessed as reduction in 4-nitrophenol release pre-incubated for 10 mins before substrate addition by microplate reader based assay. The method, boiled down: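 Test compound at 0 to 100 µM premixed with enzyme in 100 mM phosphate buffer, pH 7.0, and held 30 °C for 10 min. Then 12.5 mM 4-NPGP (stock) added and 4-nitrophenol release read at 405 nm. IC50 is the concentration inhibiting 50% of α-glucosidase activity.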

A short description of data set [3]: Inhibition of Saccharomyces cerevisiae alpha-glucosidase. The essentials: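 Compound (0 to 100 µM) premixed with 100 mM phosphate buffer pH 7.0, 30 °C for 10 min; 12.5 mM 4-nitrophenyl glucopyranoside substrate then added; 4-nitrophenol release read at 405 nm; resveratrol and quercetin as positive controls; IC50 = concentration giving 50% inhibition.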
Data set [4] in a line: Antioxidant activity assessed as DPPH radical scavenging activity. In kind it is physicochemical. The essentials:
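Compound dissolved in MeOH (0 to 100 µM), mixed with 0.1 mM DPPH, 150 µL final mixture, 37 °C for 5 min; absorbance at 517 nm; IC50 derived from DPPH scavenging.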
(In general: Loss of DPPH colour is used to gauge radical scavenging.)

The test system of data set [5] is Saccharomyces cerevisiae. As to the kind of experiment: Mixed type inhibition of Saccharomyces cerevisiae alpha-glucosidase using 4-NPGP substrate assessed as reduction in 4-nitrophenol release pre-incubated for 10 mins before substrate addition by Lineweaver-Burk plot analysis. The essentials:
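Double-reciprocal (Lineweaver-Burk) analysis of initial velocities, taken as A405 rate/min, across increasing 4-NPGP concentrations. Inhibitor present at 0, 0.25, 0.5 and 1.0 µM. Run in pH 7.0 phosphate buffer at 30 °C to assign inhibition mode.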

Data set [6] can be described thus: Mixed type inhibition of Saccharomyces cerevisiae alpha-glucosidase using 4-NPGP substrate assessed as equilibrium constant for binding to enzyme by measuring reduction in 4-nitrophenol release pre-incubated for 10 mins before substrate addition by Dixon plot analysis.
The subject of data set [7] is Saccharomyces cerevisiae. Nature of the data set: Mixed type inhibition of Saccharomyces cerevisiae alpha-glucosidase using 4-NPGP substrate assessed as reduction in 4-nitrophenol release pre-incubated for 10 mins before substrate addition by Dixon plot analysis.
Data set [8] can be described thus: Mixed type inhibition of Saccharomyces cerevisiae alpha-glucosidase using 4-NPGP substrate assessed as equilibrium constant for binding to enzyme-4-NPGP complex by measuring reduction in 4-nitrophenol release pre-incubated for 10 mins before substrate addition by Dixon plot analysis.

Calls of active or inactive are those of the source. No cut-off for these calls is given here.

Consider `Oc1cc(Br)c(-c2cc3cccc(O)c3o2)cc1O`, for which the IC50 was 20.6 µM in data set [1] and 7.1 µM in data set [2].

As for `CCOC(=O)/C=C/c1cc(OC)c(OC)cc1-c1cc2cccc(OC)c2o1`, the IC50 in data set [1] and in data set [2] was over 100 µM in each case.

For the molecule `Oc1ccc(/C=C/c2cc(O)cc(O)c2)cc1` [RESVERATROL], the concentration for half-maximal inhibition (IC50) in data set [3] is 27.9 µM; in data set [4] it was 38 µM; in data set [1] it was 63.5 µM; in data set [2], 31.1 µM.

Consider `Oc1cc(-c2cc3cc(Br)cc(O)c3o2)cc(O)c1O`, for which the IC50 in data set [1] stood at 14.6 µM; in data set [2], 3 µM.

As for `Oc1ccc(-c2cc3cc(Br)cc(O)c3o2)cc1O`, the half-inhibitory concentration (IC50) in data set [1] amounted to 28.6 µM; in data set [2], 7.5 µM.

As for `Oc1ccc(-c2cc3c(Br)ccc(O)c3o2)cc1O`, the IC50 in data set [1] was found to be 18.4 µM; in data set [2] it was 6.4 µM.

For `Oc1cc(Br)c(-c2cc3c(Br)ccc(O)c3o2)cc1O`, the IC50 in data set [1] was 7.8 µM; in data set [2] it was 6.4 µM.

As to `CCOC(=O)/C=C/c1cc(O)c2oc(-c3cc(O)c(O)c(O)c3)cc2c1`, the inhibition result in data set [5] and in data set [7] was “Active” each time. In addition, the figures for the inhibition constant Ki in data set [6] and in data set [8] were 3.19 µM and 11.8 µM, respectively. Besides, the IC50 in data set [1] was determined as 11.7 µM; in data set [2], 2 µM.

Take `Oc1cc(-c2cc3cccc(O)c3o2)cc(O)c1O`: the results for the half-inhibitory concentration (IC50) in data set [1] and in data set [2] were 12.8 µM and 9.2 µM, respectively.

`O=c1c(O)c(-c2ccc(O)c(O)c2)oc2cc(O)cc(O)c12` [QUERCETIN]: the concentration for half-maximal inhibition (IC50) in data set [3] worked out at 5.3 µM; in data set [4] it was 9.1 µM; in data set [1], 6 µM; in data set [2] it was 6.6 µM.

As for `COc1ccc(-c2cc3cccc(OC)c3o2)cc1OC`, the half-inhibitory concentration (IC50) in data set [1] and in data set [2] was over 100 µM throughout.

`Oc1ccc(-c2cc3cccc(O)c3o2)cc1O`: the inhibition result in data set [5] and in data set [7] was “Active” in each case. Further, the inhibition constant (Ki) was 4.21 µM in data set [6] and 13.7 µM in data set [8]. Besides, the figures for the IC50 in data set [1] and in data set [2] were 18.5 µM and 1.9 µM, respectively.

`COc1cc(-c2cc3cc(Br)cc(OC)c3o2)cc(OC)c1OC`: the concentration for half-maximal inhibition (IC50) in data set [1] and in data set [2] was over 100 µM each time.

`CCOC(=O)/C=C/c1cc(O)c(O)cc1-c1cc2cccc(O)c2o1`: the half-maximal inhibitory concentration (IC50) in data set [1] worked out at 26.2 µM; in data set [2] it was 5.5 µM.

`Oc1ccc(-c2cc3cc(Br)cc(O)c3o2)cc1`: the IC50 in data set [1] was over 100 µM; in data set [2] it was 29.8 µM.

Turning to `Oc1cc(-c2cc3ccccc3o2)c(Br)c(O)c1O`, the 50% inhibitory concentration (IC50) in data set [1] was 18 µM; in data set [2], 8.5 µM.

Regarding `CCOC(=O)/C=C/c1cc(O)c2oc(-c3ccc(O)c(O)c3)cc2c1`, the values for the IC50 in data set [1] and in data set [2] were 25.4 µM and 23.8 µM, respectively.

In the case of `Oc1cc(-c2cc3ccccc3o2)cc(O)c1O`, the results for the IC50 in data set [1] and in data set [2] were 10.8 µM and 8.2 µM, respectively.

For the molecule `Oc1cc(-c2cc3c(Br)ccc(O)c3o2)c(Br)c(O)c1O`, the half-inhibitory concentration (IC50) in data set [1] amounted to 19.4 µM; in data set [2], 12.4 µM.

Take `COc1cc(Br)c(-c2cc3cccc(OC)c3o2)cc1OC`: the IC50 in data set [1] and in data set [2] was over 100 µM in each case.

In the case of `Oc1cc(Br)c(-c2cc3ccccc3o2)cc1O`, the IC50 worked out at 33.8 µM in data set [1] and 7.7 µM in data set [2].

`CCOC(=O)/C=C/c1ccc(O)c2oc(-c3ccc(O)c(O)c3)cc12`: the half-maximal inhibitory concentration (IC50) in data set [1] is 16.8 µM; in data set [2] it was 8.9 µM.

Usually IC50 stands for the concentration needed to halve the response being measured. What is called Ki is a dissociation constant, usually derived from enzyme kinetics or from competition with a known ligand.
